Measurements of several laboratories.
Effect on: cell growth or viability

Compound	cell line	assay	setting	IC50
CC(O)(CS(=O)(=O)c1ccc(F)cc1)C(=O)Nc1ccc(C#N)c(C(F)(F)F)c1 (stereo not drawn)	LAPC4	MTT	7 days	9 µM
CC(C)c1cc(C(=O)N2Cc3ccccc3C2)c(O)c2ccoc12	UMUC3	ATP luminescence	72 h	71.6 µM
COc1ccc(/C=C/C(=O)/C=C/c2cn(-c3ccccc3)nc2-c2ccccc2)cc1O	LLC-PK1	MTT	72 h	8.39 µM
CC(C)c1cc(C(=O)N2Cc3ccccc3C2)c(O)c2c1CCC2	UMUC3	ATP luminescence	72 h	57.4 µM
COc1cc(/C=C/C(=O)/C=C/c2cn(-c3ccccc3)nc2-c2ccccc2)cc(OC)c1O	LLC-PK1	MTT	72 h	10.2 µM
O=c1cc(-c2ccc(O)c(O)c2)oc2cc(O)cc(O)c12	RD	WST-1	48 h	16 µM
COc1cc2nccc(Oc3ccc(NC(=O)C4(C(=O)Nc5ccc(F)cc5)CC4)cc3)c2cc1OC	RD		72 h	1.21 µM
CS(=O)(=O)c1ccc(-n2cc(/C=N/N=c3\[nH]c(-c4ccc([N+](=O)[O-])cc4)cs3)c(-c3ccc([N+](=O)[O-])cc3)n2)cc1	F180	MTT	48 h	70.6 µM
Cc1cc(-c2nc(C(=O)Nc3cc4oc(N5CCOCC5)nc4nc3N3CC[C@@H](O)C3)co2)ccn1	SU-DHL-4		5 days	> 10 µM
COc1cc([C@@H]2c3cc4c(cc3[C@@H](O[C@@H]3O[C@@H]5CO[C@@H](C)O[C@H]5[C@H](O)[C@H]3O)[C@H]3COC(=O)[C@H]23)OCO4)cc(OC)c1O	Caco-2	MTS	72 h	16.5 µM
Cn1nnc2c(Cl)ncn2c1=O	U-118-MG	resazurin	7 days	60 µM
Cc1nc(Nc2ncc(C(=O)Nc3c(C)cccc3Cl)s2)cc(N2CCN(CCO)CC2)n1	F180	MTT	48 h	32.2 µM
COc1ccc(CCNC(=O)C(=O)Nc2ccc(Cl)cc2)cc1	NCI-H2122			< 0.1 µM
C[C@@H]1[C@H](O)[C@@H](C)/C=C/C=C/C=C/C=C/C=C/C=C/C=C/[C@H](O[C@@H]2O[C@H](C)[C@@H](O)[C@H](N)[C@@H]2O)C[C@@H]2O[C@](O)(C[C@@H](O)C[C@@H](O)[C@H](O)CC[C@@H](O)C[C@@H](O)CC(=O)O[C@H]1C)C[C@H](O)[C@H]2C(=O)O	LLC-PK1	neutral red	48 h	0.6 µg/mL
COc1ccc(/C=C/C(=O)/C=C/c2c(C)nn(-c3ccccc3)c2Cl)cc1O	LLC-PK1	MTT	72 h	16.1 µM
CC(C)c1cc(C(=O)N2Cc3ccccc3C2)c(O)c2c1CCC2=O	UMUC3	ATP luminescence	72 h	> 100 µM
O=C(O)CCCc1ccccc1	LoVo	MTT	72 h	> 50 µM
CC(C)c1cc(C(=O)N2Cc3ccccc3C2)c(O)c2cc[nH]c12	UMUC3	ATP luminescence	72 h	> 100 µM
CC(C)Cc1ccc(-c2nn(-c3ccc(S(C)(=O)=O)cc3)cc2/C=N/N=c2\[nH]c(-c3ccc(Br)cc3)cs2)cc1	F180	MTT	48 h	73.7 µM
CC(C)C[C@H](NC(=O)[C@H](Cc1ccccc1)NC(=O)c1cnccn1)B(O)O	U-118-MG	ATP luminescence		0.0075 µM
CC1(C)CC[C@]2(C)CC[C@]3(C)C(=CC[C@@H]4[C@@]5(C)CC[C@H](O)C(C)(C)[C@@H]5CC[C@]43C)[C@@H]2C1	RD	WST-1	48 h	93.7 µM
